19 compounds from ChEMBL document CHEMBL1134485, “Diguanidino and "reversed" diamidino 2,5-diarylfurans as antimicrobial agents” (2001) can be followed below.

≈ marks a conversion by molar mass, not a printed value. Some results are limits rather than exact numbers.

Experiment [1] relates to Aspergillus fumigatus. Put plainly: Antimicrobial activity against Aspergillus fumigatus (MIC). It counts as functional.
Experiment [2] concerns Candida albicans. Put plainly: In vitro minimum inhibitory concentration against Candida albicans. In kind it is functional.
In experiment [3] the test system is Nucleic Acid.
The test system of experiment [4] is Nucleic Acid. The source holds these as a separate data set.
Experiment [5] concerns Aspergillus fumigatus. In words: In vitro minimum fungicidal concentration required to inhibit Aspergillus fumigatus(MFC). In kind it is functional. An outline of the steps:
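Mould MFC: 100 µL aliquots from macrodilution tubes (RPMI 1640/MOPS pH 7.0, 0.5 × 10³ to 2.5 × 10³ CFU/mL conidial inoculum, 30 °C, 48-72 h, drug 100 to 0.09 µg/mL) showing complete growth inhibition plated on Sabouraud agar; MFC taken as lowest drug concentration giving three or fewer colonies.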

For experiment [6], the system named is Mycobacterium tuberculosis. Put plainly: In vitro minimum inhibitory concentration required to inhibit Mycobacterium tuberculosis. In kind it is functional. An outline of the steps:
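M. tuberculosis H37Rv grown in BACTEC 12B medium; fluorometric broth microdilution (Microplate Alamar Blue Assay). […] MIC = lowest concentration reducing relative fluorescence units by ≥90% relative to control culture. Testing done by TAACF.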

In experiment [7] the test system is Candida albicans. Put plainly: In vitro minimum fungicidal concentration against Candida albicans. It counts as functional. The essentials: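 Yeast MFC: after broth macrodilution (RPMI 1640/MOPS pH 7.0, 0.5 × 10³ to 2.5 × 10³ CFU/mL, 35 °C, 48 h or 72 h for C. neoformans, drug 100 to 0.09 µg/mL), 100 µL from tubes with complete inhibition plated on Sabouraud agar; lowest concentration yielding three or fewer colonies recorded.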

The subject of experiment [8] is Aspergillus fumigatus. Put plainly: In vitro antimicrobial activity against Aspergillus fumigatus (MIC). In kind it is functional.
The subject of experiment [9] is Nucleic Acid. Put plainly: DNA binding affinity to poly dA.dT. In kind it is nucleic-acid assay.

`Cl.Cl.N=C(N)Nc1ccc(-c2ccc(-c3ccc(NC(=N)N)cc3C(F)(F)F)o2)c(C(F)(F)F)c1`: the figures for the MIC (in the experiment with Aspergillus fumigatus [1]; against Candida albicans [2]; in [6]) were 100 µg/mL, 10 µg/mL and 8 µg/mL, respectively. The ΔTm in the experiment with Nucleic Acid [3] is 5.9; with Nucleic Acid [4] it was 0. In addition, the MFC is 100 µg/mL against Aspergillus fumigatus [5] and 10 µg/mL with Candida albicans [7].
On to `N=C(Nc1ccc(-c2ccc(-c3ccc(NC(=N)c4ccccn4)cc3)o2)cc1)c1ccccn1`, for which the ΔTm was found to be 19.6 in the experiment with Nucleic Acid [3] and 7.5 in the experiment on Nucleic Acid [4]. In experiment [6], this compound came in with an MIC of 1.56 µg/mL (≈ 3.4 µM).
Take `N=C(N)c1ccc(-c2ccc(-c3ccc(C(=N)N)cc3)o2)cc1` [FURAMIDINE]: in the experiment on Candida albicans [2], the MIC was 6.25 µg/mL (≈ 20.5 µM). Also, the ΔTm was determined as 25 with Nucleic Acid [3] and 11.7 in the experiment with Nucleic Acid [4]. In the experiment with Candida albicans [7], this compound yielded an MFC of 25 µg/mL (≈ 82.1 µM).
With `Cl.Cl.N=C(N)Nc1ccc(-c2ccc(-c3ccc(NC(=N)N)cc3)o2)cc1`, the MIC came out at 12.5 µg/mL in the experiment with Candida albicans [2], 3.13 µg/mL in [6] and 100 µg/mL in the experiment on Aspergillus fumigatus [8]. The ΔTm with Nucleic Acid [3] turned out to be 21.6; in the experiment with Nucleic Acid [4], 10.8. Moreover, the MFC is greater than 100 µg/mL against Aspergillus fumigatus [5] and 25 µg/mL against Candida albicans [7].
Take `CC(=N)Nc1ccc(-c2ccc(-c3ccc(NC(C)=N)cc3)o2)cc1`: the MIC in the experiment with Aspergillus fumigatus [1] was 100 µg/mL (≈ 301 µM); with Candida albicans [2], greater than 100 µg/mL. Moreover, the ΔTm amounted to 15.9 in the experiment on Nucleic Acid [3] and 6 in the experiment on Nucleic Acid [4]. In the experiment with Aspergillus fumigatus [5], this compound showed an MFC greater than 100 µg/mL.
As to `Cc1cc(NC(=N)c2ccccn2)cc(C)c1-c1ccc(-c2c(C)cc(NC(=N)c3ccccn3)cc2C)o1`, the MIC with Aspergillus fumigatus [1] and against Candida albicans [2] was 10 µg/mL (≈ 19.4 µM) in each case. The ΔTm in the experiment on Nucleic Acid [3] turned out to be 5.7; with Nucleic Acid [4], 1.2. The MFC with Aspergillus fumigatus [5] and with Candida albicans [7] was greater than 100 µg/mL each time.
For `Cc1cc(NC(=N)c2ccccn2)ccc1-c1ccc(-c2ccc(NC(=N)c3ccccn3)cc2C)o1`, the figures for the MIC (against Aspergillus fumigatus [1]; against Candida albicans [2]; in experiment [6]) were 10 µg/mL (≈ 20.6 µM), 10 µg/mL (≈ 20.6 µM) and no more than 1 µg/mL, respectively. Also, the ΔTm came out at 22.6 in the experiment on Nucleic Acid [3] and 8.9 with Nucleic Acid [4]. For the same compound, the MFC against Aspergillus fumigatus [5] is 100 µg/mL (≈ 206 µM); in the experiment on Candida albicans [7] it was 10 µg/mL (≈ 20.6 µM).
Consider `Cc1cc(NC(=N)c2ccccc2)ccc1-c1ccc(-c2ccc(NC(=N)c3ccccc3)cc2C)o1`, for which the MIC amounted to 3.12 µg/mL (≈ 6.44 µM) in the experiment with Candida albicans [2] and 3.13 µg/mL (≈ 6.46 µM) in [6]. Moreover, the ΔTm with Nucleic Acid [3] came out at 24.9; in the experiment with Nucleic Acid [4], 7.8. The MFC against Candida albicans [7] was found to be 6.25 µg/mL (≈ 12.9 µM).
On to `N=C(Nc1ccc(-c2ccc(-c3ccc(NC(=N)C4CCCCC4)cc3)o2)cc1)C1CCCCC1`, for which the results for the MIC (against Aspergillus fumigatus [1]; in the experiment on Candida albicans [2]; in experiment [6]) were 100 µg/mL (≈ 213 µM), greater than 100 µg/mL and no more than 6.25 µg/mL, respectively. The figures for the ΔTm in the experiment with Nucleic Acid [3] and in the experiment on Nucleic Acid [4] were 26.7 and 12.8, respectively. Further, the MFC in the experiment with Aspergillus fumigatus [5] was greater than 100 µg/mL.
Take `COc1cc(NC(=N)c2ccccn2)ccc1-c1ccc(-c2ccc(NC(=N)c3ccccn3)cc2OC)o1`: the MIC (with Aspergillus fumigatus [1]; with Candida albicans [2]; in [6]) was no more than 1 µg/mL throughout. Also, the ΔTm with Nucleic Acid [3] came out at 19; with Nucleic Acid [4], 7.8. The MFC in the experiment with Aspergillus fumigatus [5] and with Candida albicans [7] was no more than 1 µg/mL each time.
Take `Cl.Cl.N=C(Nc1ccc(-c2ccc(-c3ccc(NC(=N)c4ccccc4)cc3)o2)cc1)c1ccccc1`: the results for the MIC (against Candida albicans [2]; in experiment [6]) were 25 µg/mL and 1.56 µg/mL, respectively. Further, the values for the ΔTm in the experiment with Nucleic Acid [3] and in the experiment with Nucleic Acid [4] were 28.6 and 15, respectively. Moreover, the MFC in the experiment with Candida albicans [7] was found to be 50 µg/mL.
Regarding `N=C(Nc1ccc(-c2ccc(-c3ccc(NC(=N)c4ccccn4)cc3Cl)o2)c(Cl)c1)c1ccccn1`, the MIC was greater than 100 µg/mL against Aspergillus fumigatus [1], 100 µg/mL (≈ 190 µM) in the experiment on Candida albicans [2] and 8 µg/mL (≈ 15.2 µM) in experiment [6]. Further, the ΔTm in the experiment on Nucleic Acid [3] turned out to be 5.2; in the experiment on Nucleic Acid [4], 0. The compound further displayed an MFC against Candida albicans [7] greater than 100 µg/mL.
Consider `Cl.Cl.N=C(N)Nc1ccc(-c2ccc(-c3ccc(NC(=N)N)cc3Cl)o2)c(Cl)c1`, for which the MIC against Aspergillus fumigatus [1] was determined as 100 µg/mL; against Candida albicans [2], 10 µg/mL; in experiment [6] it was 4 µg/mL. Moreover, the values for the ΔTm with Nucleic Acid [3] and with Nucleic Acid [4] were 26.1 and 4.7, respectively. For the same compound, the MFC against Aspergillus fumigatus [5] and against Candida albicans [7] was 100 µg/mL in each case.
The compound `CO[C@H]1/C=C/O[C@@]2(C)Oc3c(C)c(O)c4c(O)c(c(/C=N/N5CCN(C)CC5)c(O)c4c3C2=O)NC(=O)/C(C)=C\C=C\[C@H](C)[C@H](O)[C@@H](C)[C@@H](O)[C@@H](C)[C@H](OC(C)=O)[C@@H]1C` [RIFAMPIN] registered an MIC in experiment [6] of 0.062 µg/mL (≈ 0.0753 µM).
For the compound `COc1cc(NC(=N)N)ccc1-c1ccc(-c2ccc(NC(=N)N)cc2OC)o1.Cl.Cl`, the MIC against Aspergillus fumigatus [1] was determined as 100 µg/mL; in the experiment with Candida albicans [2], 10 µg/mL; in [6], 16 µg/mL. In addition, the ΔTm turned out to be 15.2 in the experiment on Nucleic Acid [3] and 2.8 in the experiment on Nucleic Acid [4]. Moreover, the MFC with Aspergillus fumigatus [5] and with Candida albicans [7] was 100 µg/mL in each case.
`Cc1cc(NC(=N)N)ccc1-c1ccc(-c2ccc(NC(=N)N)cc2C)o1.Cl.Cl`: the MIC in the experiment with Aspergillus fumigatus [1] is 33.4 µg/mL; in the experiment on Candida albicans [2], 1.04 µg/mL; in experiment [6], no more than 1 µg/mL. In addition, the ΔTm with Nucleic Acid [3] was determined as 17.8; in the experiment on Nucleic Acid [4], 6.9. Moreover, the MFC came to 33.4 µg/mL with Aspergillus fumigatus [5] and 2.08 µg/mL in the experiment on Candida albicans [7].
Regarding `Cc1cc(NC(=N)N)cc(C)c1-c1ccc(-c2c(C)cc(NC(=N)N)cc2C)o1`, the ΔTm with Nucleic Acid [3] stood at 2.7; in the experiment with Nucleic Acid [4] it was 1.4.
In the case of `Cc1cc(NC(=N)c2ccc3ccccc3n2)ccc1-c1ccc(-c2ccc(NC(=N)c3ccc4ccccc4n3)cc2C)o1`, the MIC in the experiment on Aspergillus fumigatus [1] and in the experiment with Candida albicans [2] was 100 µg/mL (≈ 170 µM) in each case. For the same compound, the values for the ΔTm in the experiment with Nucleic Acid [4] and with Nucleic Acid [9] were 1.1 and 7.5, respectively. The MFC with Candida albicans [7] was found to be 100 µg/mL (≈ 170 µM).
Compound `OC(Cn1cncn1)(Cn1cncn1)c1ccc(F)cc1F` [FLUCONAZOLE] had an MIC against Candida albicans [2] of 6.25 µg/mL (≈ 20.4 µM). Further, the MFC in the experiment on Candida albicans [7] was found to be 25 µg/mL (≈ 81.6 µM).
